# PG9 Ab binder: binders of HIV-1 gp120 antibody PG9, primary screen, biochemical, TR-FRET | HIV-1 gp120 / PG9 antibody interaction | TR-FRET gp120-PG9 antibody binding | inhibition, % at 6.7 µM | 0.43% of 360,000 active; in the data active means inhibition above about 8.5%
# NR2E3 ag-1: NR2E3 agonists in two-hybrid cells, primary screen, cell-based, luminescence, CHO-S, Gal4-NCOR/VP16-NR2E3; 0.35% of 360,000 active; Photoreceptor-specific nuclear receptor (Homo sapiens), Q9Y5X4; inhibition of corepressor binding, % at 3.98 µM; AID 602229, 2012; luciferase;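 active means inhibition above the mean of all tested compounds plus 3 SD, cut at about 70% in these data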;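 further: 0% = DMSO with NR2E3 transfected cells and 100% = cells lacking NR2E3 construct; higher means lower luciferase signal from less NR2E3 corepressor binding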
# Rev-erbA mod: modulators of Rev-erb alpha DNA binding, primary screen, biochemical, FITC-DNA, fluorescence polarization, uHTS; activity, % at 10 µM; Rev-erbα–FITC-DNA binding, 90 min; Nuclear receptor subfamily 1 group D member 1 (Homo sapiens), P20393; 0.79% of 370,000 active;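 active means activity above about 14%, limit read from the data; passing the limit was not always enough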;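 further: 0% = DMSO wells with 35 nM protein and 100% = DMSO wells with 750 nM protein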
# Target sequence (P20393 whole entry, looked up): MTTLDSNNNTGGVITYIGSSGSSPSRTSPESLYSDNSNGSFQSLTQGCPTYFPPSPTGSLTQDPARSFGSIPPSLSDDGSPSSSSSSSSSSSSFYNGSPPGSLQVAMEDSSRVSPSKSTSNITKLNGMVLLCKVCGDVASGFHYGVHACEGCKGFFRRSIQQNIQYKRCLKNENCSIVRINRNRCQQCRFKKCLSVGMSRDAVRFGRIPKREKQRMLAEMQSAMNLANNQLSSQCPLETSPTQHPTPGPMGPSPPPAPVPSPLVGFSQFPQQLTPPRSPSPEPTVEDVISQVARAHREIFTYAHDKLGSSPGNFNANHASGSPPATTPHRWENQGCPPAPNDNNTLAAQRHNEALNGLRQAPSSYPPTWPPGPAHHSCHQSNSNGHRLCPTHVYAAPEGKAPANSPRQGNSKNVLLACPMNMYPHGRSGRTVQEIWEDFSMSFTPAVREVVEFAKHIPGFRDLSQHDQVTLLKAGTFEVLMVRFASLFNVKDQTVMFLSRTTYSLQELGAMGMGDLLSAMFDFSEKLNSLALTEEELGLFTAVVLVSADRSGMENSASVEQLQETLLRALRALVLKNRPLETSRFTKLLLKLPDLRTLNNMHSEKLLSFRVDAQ
# NR2E3 ag-2: inhibitors of NR2E3-RetCOR corepressor binding, primary screen, NR2E3 agonist project, biochemical, TR-FRET, GST-NR2E3, biotin-RetCOR | Photoreceptor-specific nuclear receptor (Homo sapiens), Q9Y5X4 | 1536-well | inhibition of corepressor binding, % at 4.78 µM | 0.12% of 320,000 active;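 active means percent inhibition above the cutoff of mean plus 3 SD of all tested compounds, set per screening campaign, cut at about 20% in these data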;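 further: 0% = DMSO wells and 100% = biotin wells as full block of FRET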
#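 Material: NR2E3–RetCOR corepressor complex / Amount: 1.35 nM GST-NR2E3 / Medium: Tris pH 7.5 / Compound: single nominal compound dose of 4.8 µM / Incubation: 5 h at 4 °C / Technique: TR-FRET, Eu(K)-anti-GST donor, streptavidin-D2 acceptor, ex 340, em 617/671 nm / Read-out basis: percent loss of FRET ratio relative to control wells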
# NR2E3 ag confirm: NR2E3 agonists, confirmation, biochemical, TR-FRET. shares compounds with NR2E3 ag-2. cell-free NR2E3 corepressor release, 5 h. activation (reported as inhibition), % at 3.98 µM. 39% of 360 active. AID 2379, 2010; in the data active means activation above about 20%
# PPARg-NCOR2 ag: agonists of PPARg-NCOR2 corepressor interaction, counter-screen for NR2E3 agonist project, biochemical, TR-FRET | shares compounds with NR2E3 ag-2 | TR-FRET PPARg-NCOR2 coregulator interaction | inhibition, % at 3.98 µM | 45% of 360 active; in the data active means inhibition above about 20%;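 further: 0% = DMSO vehicle and 100% = wells without protein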
# PG9 binder conf: binders of anti-gp120 antibody PG9, confirmation, biochemical, TR-FRET; inhibition, % at 6.7 µM; TR-FRET PG9 antibody binding; shares compounds with PG9 Ab binder; AID 651571, 2012; 90% of 1,500 active; in the data active means inhibition above about 9%
# PGV04 counter: binders of control antibody PGV04, counter-screen for PG9 antibody binder project, biochemical, TR-FRET, distinct HIV envelope site. shares compounds with PG9 Ab binder. TR-FRET PGV04 antibody-gp120 binding. inhibition, % at 6.7 µM. 95% of 1,500 active. AID 651604, 2012; in the data active means inhibition above about 9.5%
# PG9 bind DR: small-molecule binders of antibody PG9, dose response, biochemical, TR-FRET, HIV-1 gp120 antibody; shares compounds with PG9 Ab binder; TR-FRET PG9 antibody-gp120 binding inhibition; IC50, µM; 95 tested, under 10 active; AID 651848, 2012; in the data active means IC50 below about 10 µM
# PGV04 binding DR: binders of control antibody PGV04, dose response, counter-screen for PG9 antibody binder project, biochemical, TR-FRET, distinct HIV envelope site | shares compounds with PG9 Ab binder | TR-FRET binding to control antibody PGV04 | IC50, µM | 20% of 95 active | AID 651937, 2012
# PG126 DR counter: binders of control antibody PG126, dose response, counter-screen for PG9 antibody binder project, biochemical, TR-FRET, distinct HIV envelope site; shares compounds with PG9 Ab binder; TR-FRET binding to antibody PG126, counterscreen; IC50, µM; 20% of 95 active
# Active calls of the source: *; i = inactive; . = not tested or not shown. An excerpt weighted towards active compounds, which were near 1.4% of everything screened. Unless noted, no stated cut-off is given here; in the data, active means IC50 below about 9 µM; inactive means the rest.
SMILES,PG9 Ab binder,NR2E3 ag-1,Rev-erbA mod,NR2E3 ag-2,NR2E3 ag confirm,PPARg-NCOR2 ag,PG9 binder conf,PGV04 counter,others
COc1ccc2[nH]c3c(Cl)ncnc3c2c1,-0.9,23.1,6.3,1.1,.,.,.,.,
Cc1ccc2cc(C#N)c(SCC(=O)NCC3CCCO3)nc2c1 (stereo not drawn),-1.5,-27.0,11.3,1.1,.,.,.,.,
O=C(C1=C(O)C(=O)N(CCN2CCOCC2)C1c1cccc([N+](=O)[O-])c1)c1cc2ccccc2o1 (stereo not drawn),-1.1,1.0,-7.0,.,.,.,.,.,
Cc1ccc(-n2c(=S)[nH]c3c(oc4ccccc43)c2=O)cc1,17.7*,-41.3,1.3,20.3*,42.8*,33.6*,16.8*,7.2,PG9 bind DR=>67;PGV04 binding DR=>67;PG126 DR counter=>67
CN(C)CCN1C(=O)C(O)=C(C(=O)c2cc3ccccc3o2)C1c1cccc(Br)c1 (stereo not drawn),31.5*,-3.0,6.2,36.0*,35.9*,33.9*,38.0*,46.8*,
Cc1nn(-c2ccc(F)cc2)c2nc(N)c(C#N)c(-c3ccc(O)c(O)c3)c12,1.4,-22.7,4.8,.,.,.,.,.,
COc1cnc(N(C)C)nc1Sc1ccc(Cl)cc1,1.3,-18.0,4.8,0.2,.,.,.,.,
COC(=O)C1=C(C)N(Cc2cccc(C(F)(F)F)c2)C(=NCc2cc(OC)c(OC)c(OC)c2)NC1c1ccc(F)cc1 (stereo not drawn),-0.7,.,-7.2,.,.,.,.,.,
O=C(C1=C(O)C(=O)N(CCCN2CCOCC2)C1c1ccccn1)c1cc2ccccc2o1 (stereo not drawn),14.6*,-7.8,-2.1,34.0*,16.2,21.6*,19.2*,24.9*,
CCOC(=O)Cc1csc(NC(=O)c2ccc(Br)s2)n1,.,.,.,6.8,.,.,.,.,
CCOc1ccc(Br)cc1C(=O)Nc1ccc(C(=O)NCC(C)C)cc1,23.8*,4.7,6.5,33.7*,32.7*,38.0*,23.7*,31.1*,
O=C(C1=C(O)C(=O)N(CCN2CCOCC2)C1c1ccc(F)cc1)c1cc2ccccc2o1 (stereo not drawn),11.4*,-3.1,1.9,27.4*,31.4*,32.2*,16.5*,22.4*,
COc1ccc(Br)cc1C(=O)Nc1ccc(C(=O)NCC(C)C)cc1,1.4,-9.2,-2.5,3.4,.,.,.,.,
CC(C)(CO)C(O)C(=O)NCCC(=O)NCCSSCCNC(=O)CCNC(=O)C(O)C(C)(C)CO (stereo not drawn),.,.,-2.1,.,.,.,.,.,
O=c1c2oc3ccccc3c2[nH]c(=S)n1-c1ccccc1,17.4*,-6.2,7.6,49.6*,45.0*,45.3*,14.4*,13.1*,PG9 bind DR=i;PGV04 binding DR=i;PG126 DR counter=i
Nc1nc2c(ncn2[C@@H]2O[C@H](C(=O)NCC(F)(F)F)[C@@H](O)[C@H]2O)c(=O)[nH]1,0.9,.,3.0,.,.,.,.,.,
CCOC(=O)/C(C#N)=C1/C=C(C)NC(c2ccccc2O)=N1,24.0*,20.3,0.7,22.9*,13.0,10.1,27.1*,34.1*,
O=C(C1=C(O)C(=O)N(CCN2CCOCC2)C1c1cccc(Br)c1)c1cc2ccccc2o1 (stereo not drawn),22.6*,-20.8,-1.8,35.4*,51.8*,56.9*,34.0*,43.2*,
CC(C)NC(=O)CCn1nnc(-c2cccs2)n1,.,.,7.5,.,.,.,.,.,
O=C(C1=C(O)C(=O)N(CCc2ccccc2)C1c1ccncc1)c1cc2ccccc2o1 (stereo not drawn),19.0*,-8.8,-5.0,34.5*,30.6*,31.3*,30.1*,39.5*,
CCOC(=O)[C@]12CCC=C1N(Cc1cccc3ccccc13)C(=O)[C@H](CC(=O)NCCc1ccccc1OC)C2,-0.3,23.6,-4.0,.,.,.,.,.,
Cc1cccc(-n2c(=S)[nH]c3c(oc4ccccc43)c2=O)c1,16.3*,-9.3,-0.6,37.0*,34.6*,25.0*,6.6,9.4*,
CCN(CC)CCN1C(=O)C(O)=C(C(=O)c2cc3ccccc3o2)C1c1cccnc1 (stereo not drawn),24.2*,-26.7,4.1,28.2*,26.7*,28.4*,36.2*,45.8*,
CCOC(=O)C1=C(c2ccccc2)O/C(=C(/C#N)C(F)(F)F)S1,.,.,.,3.4,.,.,.,.,

# Compound activity as filed in PubChem BioAssay.
